A selection: hits, their analogues and other compounds. The true share with any hit is near 2.8%.
NPY-Y1 PAM-ag: potentiates or activates human NPY-Y1 receptor; P25929; NPY-Y1 expressing cells, potentiator/agonist activation; activation, % at 3.6 µM; 220,000 tested, 0.37% active; AID 1304; in the data active means activation above about 33%, passing the limit was not always enough;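 further: cells stimulated with NPY at EC10 then isoproterenol at EC100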
Measles CPE: protection of cells from measles virus. 140,000 tested, 1.5% active. protection (pct of control), % at 4 µM. Measles virus-infected cells, CPE protection, absorbance. AID 841; in the data active means protection mostly above about 24%, no sharp cut-off; inactive means mostly below about 26%
MDM2 E3 inh: Mdm2 E3 ligase (human) inhibition; Q00987; cell-based MDM2 ubiquitination luciferase reporter, 2 h; 0 = plate control, 100 = twice control, blank-subtracted; signal enhancement, % at 5 µM; 210,000 tested, 0.11% active; AID 1230;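 active means signal enhancement of 30% or more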;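 further: luminescence tracks abundance of the self-degrading MDM2-luciferase fusion protein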
Target sequence (Q00987 whole entry, looked up, the tested form may be a part): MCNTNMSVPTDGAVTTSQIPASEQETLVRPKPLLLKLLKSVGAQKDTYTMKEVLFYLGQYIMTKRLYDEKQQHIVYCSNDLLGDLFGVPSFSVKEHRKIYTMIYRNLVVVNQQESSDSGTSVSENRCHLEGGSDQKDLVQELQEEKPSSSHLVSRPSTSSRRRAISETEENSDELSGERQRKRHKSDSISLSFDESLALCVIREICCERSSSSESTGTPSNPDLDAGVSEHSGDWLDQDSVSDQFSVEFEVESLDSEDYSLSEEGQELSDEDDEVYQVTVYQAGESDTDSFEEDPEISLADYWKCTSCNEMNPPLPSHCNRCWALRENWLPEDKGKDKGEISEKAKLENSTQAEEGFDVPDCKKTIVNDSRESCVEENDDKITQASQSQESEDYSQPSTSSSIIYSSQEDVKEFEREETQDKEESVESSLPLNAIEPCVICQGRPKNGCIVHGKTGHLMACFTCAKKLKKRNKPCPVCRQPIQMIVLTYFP
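Material: stable MDM2–luciferase fusion reporter cells / Quantity: 2000 cells/well / Dosing: single 5 µM compound dose, 0.2% final DMSO / Buffer or medium: DMEM / Schedule: 4 h cell settling then 2 h compound exposure, 37 °C / Detection: luminescence with SteadyLite reagent, 15 min at room temperature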
NPY Y1 blocker: blocks the human neuropeptide Y Y1 receptor. P25929. HEK293-CNG Y1 cells, membrane potential fluorescence; NPY at EC95, then isoproterenol. inhibition, % at 3.6 µM. 200,000 tested, 1% active. AID 1040;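 active means inhibition above the campaign mean inhibition of all tested compounds plus 3 SD, cut at about 20% in these data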
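System: HEK293 cells with Y1 receptor plus CNG channel / Probe or stimulus: NPY 25 nM then isoproterenol 1 µM plus Ro 20-1724 25 µM / Compound: one concentration, 3.6 µM, in 0.4% DMSO / Schedule: compound incubation 1 h at room temperature, readout 45 min post-stimulation / Measured by: membrane potential fluorescence / Read-out: % inhibition of NPY effect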
NPY-Y2 PAM-ag: potentiators or agonists of human neuropeptide Y receptor Y2; cells expressing NPY-Y2, potentiator/agonist read-out; activation, % at 3.6 µM; 220,000 tested, 0.45% active; AID 1359; in the data active means activation above about 27%;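 further: cells stimulated with NPY near EC25 plus isoproterenol at EC100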
NPY Y2 blocker: antagonists of human neuropeptide Y receptor Y2. P49146. NPY-Y2 expressing cells, antagonist mode. inhibition, % at 2.7 µM. 140,000 tested, 0.99% active; in the data active means inhibition above about 17%
Each line names hits and unclear results; the compound was inactive in the other large screens.

CCOc1ccc(-c2nnc(SCc3nnc(-c4ccccc4)o3)n2-c2ccccc2F)cc1	NPY Y1 blocker 26.2, NPY Y2 blocker 19.4
CCOCN(C(=O)Cn1cnc2ccccc21)c1c(C)cccc1CC	none (no result: Measles CPE, NPY Y2 blocker)
CCOC(=O)c1c(C)n(C)c2ccc(O)c(CN3CCN(C)CC3)c12	none
CC(C)COP(=O)(OCC(C)C)C(Nc1ccccc1)c1ccc(F)cc1 (stereo unspecified)	NPY Y1 blocker 31, NPY Y2 blocker 23
CCOC(=O)c1c(C)n(C)c2ccc(OC(=O)c3ccc([N+](=O)[O-])cc3)cc12	none
O=C1N=C(N2CCN(c3ccccc3)CC2)S/C1=C\c1cn[nH]c1-c1ccccc1	Measles CPE 29
COc1cc(/C=N/NC(=O)c2ccc(COc3ccccc3Cl)o2)cc(Br)c1O	none
Cc1ccc(C(C(=O)NC(C)(C)C)N(Cc2ccco2)C(=O)Cn2nnc(-c3cccs3)n2)cc1 (stereo unspecified)	NPY Y1 blocker 20, NPY Y2 blocker 34 (no result: MDM2 E3 inh)
CCC(=O)N1CCN(c2ccccc2NC(=O)COc2cc(C)ccc2C(C)C)CC1	NPY Y1 blocker 30.5, NPY Y2 blocker 22.0
CCOC(=O)c1sc(NC(=S)NC(=O)c2ccco2)nc1C	none
COC(=O)C1=CN(C2CC2)C=C(C(=O)OC)C1c1ccc(C(F)(F)F)cc1	NPY Y1 blocker 20.7 (no result: Measles CPE, NPY Y2 blocker)
Cc1cc(C)n2nc(C(=O)NCc3ccccc3)cc2n1	Measles CPE 43
O=C(COC(=O)c1cc2ccccc2cc1O)NC(=O)NCc1ccco1	NPY Y1 blocker 21 (no result: Measles CPE, NPY Y2 blocker)
O=C(NCc1ccco1)C(c1ccccc1)N(Cc1ccccc1)C(=O)Cn1nnc2ccccc21 (stereo unspecified)	Measles CPE 41 (no result: MDM2 E3 inh)
COc1ccc2nc(NC(=S)N(C)C)sc2c1	none
CC(=O)c1c(C)[nH]c(C(=O)OCC(=O)Nc2sc3c(c2C#N)CCC(C)C3)c1C (stereo unspecified)	none (no result: Measles CPE, MDM2 E3 inh, NPY Y1 blocker, NPY Y2 blocker)
CC(=O)c1ccc(OCC(O)CN2CCN(Cc3ccccc3)CC2)cc1 (stereo unspecified)	none
CCOC(=O)c1c(C)[nH]c(C)c1C(=O)COC(=O)c1ccc(S(=O)(=O)N(CC)CC)cc1	Measles CPE 51
COc1ccc2ccccc2c1C(=O)/C=C\c1ccoc1	none
Cc1noc(C)c1CSc1nc2sc(C)c(C)c2c(=O)n1-c1ccccc1	none
Cc1cc(Nc2ncc(Cl)cc2Cl)n(-c2ccccc2C)n1	NPY Y1 blocker 28.9, NPY Y2 blocker 20.1
CC(NCc1ccc2c(c1)OCO2)C(=O)NC1CCCc2ccccc21 (stereo unspecified)	none
CCCOc1ccc(C(C)=O)cc1CSCCC#N	Measles CPE 40
CCC(C)(C)NC(=O)C(c1ccc(C)cc1)N(Cc1ccco1)C(=O)Cn1nnc2ccccc21 (stereo unspecified)	NPY Y1 blocker 25, NPY Y2 blocker 61
COc1ccc(Cn2nc(C)n(N(C)c3ncc(C(F)(F)F)cc3Cl)c2=O)cc1	none
N#Cc1c(NC(=O)c2ccccc2Cl)n(Cc2ccccc2)c2nc3ccccc3nc12	Measles CPE 47
C#CC[N+](C)(C)CCCCCCCCCC	Measles CPE 27.7
O=C(c1ccc(F)cc1)N1CCN(c2cc(N3CCCCC3)c(F)cc2[N+](=O)[O-])CC1	none
Cc1c(Cc2c(Cl)cccc2Cl)c(=O)ccn1C(C)c1ccccc1 (stereo unspecified)	NPY Y2 blocker 22
Cc1nn2c(c1-c1ccc(Cl)cc1)N=C(c1ccco1)CC2c1ccccc1 (stereo unspecified)	none
CC(=O)Nc1ccc(S(=O)(=O)NNC(=O)COc2cccc(C)c2)cc1	none
COc1ccc(/C=C\C(=O)c2c(O)ccc3c(C)cc(=O)oc23)cc1	none
CS(=O)(=O)N(CC(=O)Nc1ccc(F)c(F)c1)c1cccc([N+](=O)[O-])c1	none
COc1ccc2c(c1OC)C(=O)N1N=C(c3ccc(-c4ccccc4)cc3)CC21 (stereo unspecified)	none (no result: Measles CPE, NPY Y2 blocker)
CCCn1c(=N)n(CC(O)c2ccco2)c2ccccc21 (stereo unspecified)	none
COc1ccccc1NC(=O)CSCc1nc2ccccc2[nH]1	none
C=CCn1c(SCc2c(C)noc2C)nc2sc(C)c(C)c2c1=O	NPY Y1 blocker 21, NPY Y2 blocker 17
CSc1ncc(Cl)c(C(=O)Nc2nnc(SC/C=C/c3ccccc3)s2)n1	Measles CPE 50.8
CCOC(=O)c1cc(-c2ccc(OC)cc2F)nc2c1c(C)nn2CCC#N	NPY Y1 blocker 26, NPY Y2 blocker 20
COC(=O)CSc1nc2ccccc2o1	Measles CPE 43
CN(C)c1ccc(/C=C/c2cc[n+]([O-])cc2)cc1	none
Cc1ccc(C)c(N2CCN(CCCNC(=O)Cn3cccc3C(=O)c3ccccc3C)CC2)c1	none (no result: Measles CPE, NPY Y2 blocker)
O=c1oc(-c2ccccc2[N+](=O)[O-])nc2ccccc12	none

High-throughput results deposited in PubChem BioAssay by several laboratories.
